This passage reports MIC results from ChEMBL document CHEMBL1140548, “Synthesis, antibacterial activity, and quantitative structure-activity relationships of new (Z)-2-(nitroimidazolylmethylene)-3(2H)-benzofuranone derivatives” (2007).

Converted amounts (≈) assume the structure as drawn.

Holding throughout (type): functional
The test system of assay [1] is Klebsiella pneumoniae. Put plainly: Antimicrobial activity against Klebsiella pneumoniae ATCC 10031. In outline: (§1)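 Agar-dilution assay run in vitro on a panel of Gram-positive and Gram-negative bacteria, with amoxicillin as the reference drug. The MIC was taken as the minimal inhibitory concentration.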
In assay [2] the test system is Staphylococcus aureus. Put plainly: Antimicrobial activity against methicillin-resistant Staphylococcus aureus isolate. In outline: (§2)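 In vitro conventional agar-dilution assay against a panel of Gram-positive and Gram-negative bacteria. Read-out is the minimal inhibitory concentration (MIC), with amoxicillin as the reference drug.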
Assay [3] deals with Staphylococcus aureus. Put plainly: Antimicrobial activity against Staphylococcus aureus ATCC 6538p. In short, it runs like this:
as §1

Assay [4] relates to Staphylococcus epidermidis. Kind of assay: Antimicrobial activity against Staphylococcus epidermidis ATCC 12228. In short, it runs like this:
as §1

The subject of assay [5] is Bacillus subtilis. Put plainly: Antimicrobial activity against Bacillus subtilis ATCC 6633. In outline:
as §1

For assay [6], the system named is Staphylococcus aureus. Kind of assay: Antimicrobial activity against Staphylococcus aureus ATCC 6538p in presence of 0.1% butylated hydroxytoluene. In short, it runs like this:
as §2

For assay [7], the system named is Staphylococcus aureus. Put plainly: Antimicrobial activity against methicillin-resistant Staphylococcus aureus isolate in presence of 0.1% butylated hydroxytoluene. In short, it runs like this:
as §2

For assay [8], the system named is Bacillus subtilis. Kind of assay: Antimicrobial activity against Bacillus subtilis ATCC 6633 in presence of 0.1% butylated hydroxytoluene.
In assay [9] the test system is Staphylococcus epidermidis. Kind of assay: Antimicrobial activity against Staphylococcus epidermidis ATCC 12228 in presence of 0.1% butylated hydroxytoluene.
In assay [10] the test system is Klebsiella pneumoniae. Kind of assay: Antimicrobial activity against Klebsiella pneumoniae ATCC 10031 in presence of 0.1% butylated hydroxytoluene.

Take `Cc1ccc2c(c1)O/C(=C\c1ncc([N+](=O)[O-])n1C)C2=O`: the MIC in assay [1] stood at 0.39 µg/mL (≈ 1.37 µM); in [2], 1.56 µg/mL (≈ 5.47 µM); in assay [3] it was 3.12 µg/mL (≈ 11 µM); in assay [4], 1.56 µg/mL (≈ 5.47 µM); in assay [5] it was 0.78 µg/mL (≈ 2.73 µM).

Consider `CC1(C)S[C@@H]2[C@H](NC(=O)[C@H](N)c3ccc(O)cc3)C(=O)N2[C@H]1C(=O)O` [AMOXICILLIN], for which the MIC is > 100 µg/mL in [1]; 12.5 µg/mL (≈ 34.2 µM) in assay [2]; 0.195 µg/mL (≈ 0.534 µM) in assay [3]; 0.195 µg/mL (≈ 0.534 µM) in [4]; 12.5 µg/mL (≈ 34.2 µM) in assay [5].

Regarding `Cc1ccc2c(c1)O/C(=C\c1c([N+](=O)[O-])ncn1C)C2=O`, the MIC in assay [1], in [2], in assay [3], in assay [4] and in assay [5] was > 100 µg/mL throughout.

Take `Cn1cnc([N+](=O)[O-])c1/C=C1\Oc2cc(Cl)ccc2C1=O`: the MIC in assay [1], in [2], in [3], in assay [4] and in [5] was > 100 µg/mL each time.

As to `Cn1c([N+](=O)[O-])cnc1/C=C1\Oc2cc(O)ccc2C1=O`, the MIC amounted to 12.5 µg/mL in [6]; 12.5 µg/mL in assay [7]; 6.25 µg/mL in assay [8]; 6.25 µg/mL in assay [9]; 3.12 µg/mL in assay [10].

Regarding `Cn1c([N+](=O)[O-])cnc1/C=C1\Oc2ccc([N+](=O)[O-])cc2C1=O`, the MIC in assay [1] is 6.25 µg/mL (≈ 19.8 µM); in [2], 12.5 µg/mL (≈ 39.5 µM); in [3], 12.5 µg/mL (≈ 39.5 µM); in assay [4], 6.25 µg/mL (≈ 19.8 µM); in assay [5] it was 12.5 µg/mL (≈ 39.5 µM).

On to `Cc1cccc2c1O/C(=C\c1ncc([N+](=O)[O-])n1C)C2=O`, for which the MIC in assay [1] came out at 0.39 µg/mL (≈ 1.37 µM); in assay [2], 3.12 µg/mL (≈ 11 µM); in assay [3] it was 3.12 µg/mL (≈ 11 µM); in assay [4], 1.56 µg/mL (≈ 5.47 µM); in assay [5] it was 1.56 µg/mL (≈ 5.47 µM).

With `Cc1ccc2c(c1)C(=O)/C(=C/c1c([N+](=O)[O-])ncn1C)O2`, the MIC in assay [1], in [2], in [3], in assay [4] and in assay [5] was > 100 µg/mL throughout.

As for `Cn1cnc([N+](=O)[O-])c1/C=C1\Oc2ccccc2C1=O`, the MIC in assay [1], in [2], in assay [3], in [4] and in assay [5] was > 100 µg/mL in each case.

Take `Cn1c([N+](=O)[O-])cnc1/C=C1\Oc2ccc(Br)cc2C1=O`: the MIC is 3.12 µg/mL (≈ 8.93 µM) in assay [1]; > 100 µg/mL in assay [2]; > 100 µg/mL in [3]; > 100 µg/mL in assay [4]; > 100 µg/mL in assay [5].

Take `Cn1cnc([N+](=O)[O-])c1/C=C1\Oc2ccc(Br)cc2C1=O`: the MIC in assay [1], in [2], in assay [3], in assay [4] and in assay [5] was > 100 µg/mL each time.

With `Cn1cnc([N+](=O)[O-])c1/C=C1\Oc2ccc(I)cc2C1=O`, the MIC in assay [1], in assay [2], in [3], in assay [4] and in assay [5] was > 100 µg/mL in each case.

In the case of `Cn1c([N+](=O)[O-])cnc1/C=C1\Oc2ccc(I)cc2C1=O`, the MIC is 50 µg/mL (≈ 126 µM) in assay [1]; > 100 µg/mL in [2]; > 100 µg/mL in [3]; > 100 µg/mL in [4]; > 100 µg/mL in assay [5].

`Cn1c([N+](=O)[O-])cnc1/C=C1\Oc2cc(O)cc(O)c2C1=O`: the MIC was > 100 µg/mL in assay [6]; > 100 µg/mL in assay [7]; 50 µg/mL in [8]; 50 µg/mL in [9]; > 100 µg/mL in [10].

For the compound `Cn1c([N+](=O)[O-])cnc1C=C1C(=O)c2ccccc2C1=O`, the MIC in assay [1] is > 100 µg/mL; in assay [2], 100 µg/mL (≈ 353 µM); in assay [3] it was 100 µg/mL (≈ 353 µM); in assay [4], 50 µg/mL (≈ 177 µM); in assay [5], 50 µg/mL (≈ 177 µM).

Regarding `Cn1c([N+](=O)[O-])cnc1/C=C1\Oc2c(Cl)cccc2C1=O`, the MIC was 1.56 µg/mL (≈ 5.1 µM) in assay [1]; 3.12 µg/mL (≈ 10.2 µM) in [2]; 3.12 µg/mL (≈ 10.2 µM) in assay [3]; 3.12 µg/mL (≈ 10.2 µM) in [4]; 3.12 µg/mL (≈ 10.2 µM) in [5].

For `Cc1ccc2c(c1)C(=O)/C(=C/c1ncc([N+](=O)[O-])n1C)O2`, the MIC stood at 0.39 µg/mL (≈ 1.37 µM) in assay [1]; 3.12 µg/mL (≈ 11 µM) in [2]; 3.12 µg/mL (≈ 11 µM) in assay [3]; 3.12 µg/mL (≈ 11 µM) in assay [4]; 1.56 µg/mL (≈ 5.47 µM) in assay [5].

On to `COc1ccc2c(c1OC)O/C(=C\c1ncc([N+](=O)[O-])n1C)C2=O`, for which the MIC stood at 0.2 µg/mL (≈ 0.604 µM) in assay [1]; 0.78 µg/mL (≈ 2.35 µM) in assay [2]; 0.78 µg/mL (≈ 2.35 µM) in [3]; 0.39 µg/mL (≈ 1.18 µM) in assay [4]; 0.39 µg/mL (≈ 1.18 µM) in assay [5].

With `COc1ccc2c(c1)O/C(=C\c1c([N+](=O)[O-])ncn1C)C2=O`, the MIC in assay [1], in [2], in assay [3], in assay [4] and in assay [5] was > 100 µg/mL throughout.

Consider `Cn1c([N+](=O)[O-])cnc1/C=C1\Oc2cc(Cl)ccc2C1=O`, for which the MIC in assay [1] is 0.78 µg/mL (≈ 2.55 µM); in assay [2], > 100 µg/mL; in assay [3], > 100 µg/mL; in [4], > 100 µg/mL; in assay [5], 1.56 µg/mL (≈ 5.1 µM).

As for `COc1ccc2c(c1)C(=O)/C(=C/c1c([N+](=O)[O-])ncn1C)O2`, the MIC in assay [1] is 6.25 µg/mL (≈ 20.7 µM); in assay [2] it was > 100 µg/mL; in [3] it was > 100 µg/mL; in assay [4] it was > 100 µg/mL; in assay [5] it was > 100 µg/mL.

Regarding `Cn1cnc([N+](=O)[O-])c1/C=C1\Oc2ccc(Cl)cc2C1=O`, the MIC in assay [1], in [2], in [3], in assay [4] and in assay [5] was > 100 µg/mL throughout.

For `COc1ccc2c(c1)C(=O)/C(=C/c1ncc([N+](=O)[O-])n1C)O2`, the MIC turned out to be 0.39 µg/mL (≈ 1.29 µM) in assay [1]; 3.12 µg/mL (≈ 10.4 µM) in assay [2]; 3.12 µg/mL (≈ 10.4 µM) in [3]; 3.12 µg/mL (≈ 10.4 µM) in assay [4]; 0.78 µg/mL (≈ 2.59 µM) in assay [5].

For the compound `COc1cccc2c1O/C(=C\c1ncc([N+](=O)[O-])n1C)C2=O`, the MIC in [1], in assay [2], in assay [3], in assay [4] and in assay [5] was 0.78 µg/mL (≈ 2.59 µM) each time.

With `Cn1c([N+](=O)[O-])cnc1/C=C1\Oc2ccc(Cl)cc2C1=O`, the MIC stood at 0.78 µg/mL (≈ 2.55 µM) in assay [1]; 3.12 µg/mL (≈ 10.2 µM) in assay [2]; 3.12 µg/mL (≈ 10.2 µM) in assay [3]; 3.12 µg/mL (≈ 10.2 µM) in assay [4]; 1.56 µg/mL (≈ 5.1 µM) in assay [5].

On to `Cn1cnc([N+](=O)[O-])c1/C=C1\Oc2c(Cl)cccc2C1=O`, for which the MIC in [1], in assay [2], in assay [3], in assay [4] and in assay [5] was > 100 µg/mL each time.

For `Cn1cnc([N+](=O)[O-])c1/C=C1\Oc2ccc([N+](=O)[O-])cc2C1=O`, the MIC in [1], in assay [2], in assay [3], in assay [4] and in [5] was > 100 µg/mL in each case.

As to `Cn1c([N+](=O)[O-])cnc1/C=C1\Cc2ccccc2C1=O`, the MIC is 0.2 µg/mL (≈ 0.743 µM) in assay [1]; > 100 µg/mL in [2]; > 100 µg/mL in assay [3]; > 100 µg/mL in assay [4]; > 100 µg/mL in assay [5].

For the compound `COc1ccc2c(c1)O/C(=C\c1ncc([N+](=O)[O-])n1C)C2=O`, the MIC was 0.39 µg/mL (≈ 1.29 µM) in assay [1]; 1.56 µg/mL (≈ 5.18 µM) in [2]; 1.56 µg/mL (≈ 5.18 µM) in assay [3]; 1.56 µg/mL (≈ 5.18 µM) in [4]; 0.78 µg/mL (≈ 2.59 µM) in assay [5].

Regarding `Cn1c([N+](=O)[O-])cnc1/C=C1\Oc2ccccc2C1=O`, the MIC in assay [1] is 0.39 µg/mL (≈ 1.44 µM); in assay [2], 6.25 µg/mL (≈ 23 µM); in assay [3], 3.12 µg/mL (≈ 11.5 µM); in assay [4] it was 3.12 µg/mL (≈ 11.5 µM); in assay [5] it was 0.78 µg/mL (≈ 2.88 µM).

On to `Cc1cccc2c1O/C(=C\c1c([N+](=O)[O-])ncn1C)C2=O`, for which the MIC in assay [1], in assay [2], in [3], in assay [4] and in assay [5] was > 100 µg/mL each time.

Consider `COc1cccc2c1O/C(=C\c1c([N+](=O)[O-])ncn1C)C2=O`, for which the MIC in [1], in assay [2], in assay [3], in assay [4] and in assay [5] was > 100 µg/mL each time.

A word on the MIC: it is the smallest concentration in the dilution series that meets the test's criterion for growth inhibition.
